Compound activity (PubChem)
Hits are enriched below; roughly 3.8% of the tested compounds scored in any of these assays.
MrgX1 ag: agonists of human MrgX1 receptor; MrgX1-HEK293 cells, Fluo-4 calcium fluorescence, agonist mode; stronger effect = higher value; 310,000 tested, 0.44% active; B-score at 10 µM; Q96LB2;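 active = calcium response B-score plate-corrected fluorescence ratio at least 3 library SD, with starting fluorescence B-score inside 5 SD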
Target sequence (Q96LB2 whole entry, looked up): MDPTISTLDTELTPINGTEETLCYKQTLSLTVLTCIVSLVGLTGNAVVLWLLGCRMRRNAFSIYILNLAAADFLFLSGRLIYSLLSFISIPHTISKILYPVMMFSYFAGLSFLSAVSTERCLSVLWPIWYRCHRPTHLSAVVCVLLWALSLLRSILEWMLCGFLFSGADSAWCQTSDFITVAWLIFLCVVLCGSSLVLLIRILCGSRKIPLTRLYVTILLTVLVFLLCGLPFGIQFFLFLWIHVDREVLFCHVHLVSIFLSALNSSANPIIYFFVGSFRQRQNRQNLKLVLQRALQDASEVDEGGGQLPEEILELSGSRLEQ
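Test system: Stable human MrgX1 HEK293 cell line | Schedule: Overnight plating before 1 h dye loading | Read-out basis: Baseline-normalised fluorescence change ratio, B-scored | Detection: Kinetic calcium dye fluorescence, Fluo-4 NW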
RGS4 block: inhibitors of human RGS4; HEK293 M3R/RGS4 inducible, Fluo-4 calcium flux; stronger effect = higher value; triggered by carbachol at its EC20; B-score at 10 µM; 310,000 tested, 0.45% active; P49798;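 active = B-score, a plate-corrected calcium signal, over three deviations above library mean, with baseline fluorescence within five deviations of library mean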;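 note: RGS4 expression induced by doxycycline in cells with stable M3 receptor; B-score is computed from the integrated fluorescence ratio over baseline after carbachol; higher B-score means a larger calcium signal and so more RGS4 inhibition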
Target sequence (P49798 whole entry, looked up): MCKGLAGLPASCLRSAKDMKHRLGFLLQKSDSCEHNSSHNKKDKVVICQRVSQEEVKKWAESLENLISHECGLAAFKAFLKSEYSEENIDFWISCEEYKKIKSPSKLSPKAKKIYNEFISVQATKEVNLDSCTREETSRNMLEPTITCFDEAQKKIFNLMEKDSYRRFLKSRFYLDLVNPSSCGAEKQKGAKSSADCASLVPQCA
Hep lipid drop: hepatic lipid droplet formation modulation. AML12 mouse hepatocytes, oleate lipid droplets, BODIPY imaging. inhibition, % at 6.5 µM. 240,000 tested, 0.4% active;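 active = lipid droplet intensity inhibited by at least 50%, with more than 500 cells counted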
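Assay system: AML12 hepatocytes (mouse) / Also added: 100 µM oleic acid challenge / Times: overnight treatment with compound plus oleate / Detection: high-content imaging of BODIPY-stained droplets and DAPI nuclei / Evaluation: % inhibition of lipid droplet signal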
MrgX1 antag: blocks BAM8-22 activation of human MrgX1 receptor; MRGX1-HEK293 calcium flux, Fluo-4, BAM8-22 antagonism; stronger effect = lower value; B-score at 10 µM; 310,000 tested, 1.3% active; AID 588676;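 active = calcium-response B-score plate-corrected more than 3 library SD below zero, starting fluorescence within 5 deviations, no agonist response on first addition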;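 note: peak minus trough fluorescence over baseline after final BAM8-22 challenge near maximal dose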
MrgX1 PAM: allosterically activates human MrgX1 receptor signaling; AID 588675; Q96LB2; 310,000 tested, 0.63% active; B-score at 10 µM; MrgX1-HEK293, Fluo-4 calcium flux, FDSS; stronger effect = higher value;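 active = plate-corrected calcium response at least 3 library SD above typical, normal starting fluorescence, not activating the receptor alone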;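 note: compound read alongside a low EC10 to EC30 dose of BAM8-22 agonist; peak minus trough fluorescence over baseline measured at the second addition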
RGS4 act: RGS4 potentiation or activation. HEK293 M3R/inducible RGS4, carbachol calcium flux Fluo4; stronger effect = lower value. B-score at 10 µM. 310,000 tested, 0.92% active. AID 463111;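 active = B-score of the integrated calcium signal more than 4 SD below the library mean, with starting fluorescence not abnormally high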;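 note: negative B-score means reduced calcium response which marks RGS4 activation or potentiation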
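Also added: carbachol at ECmax as muscarinic agonist stimulus; Assay system: HEK293 cells with stable M3R and inducible RGS4; Timing: overnight RGS4 induction, 30 min dye load 37 °C, 20 min compound RT; Measured by: Fluo4-AM (2 µM) calcium-flux fluorescence, kinetic read.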
RGS4 inh valid: validation of RGS4 inhibitors; shares compounds with RGS4 block; calcium response, % at 10 µM; HEK293 M3R/RGS4, carbachol calcium Fluo-4 fluorescence; carbachol added at its EC20; 0 = buffer wells, 100 = carbachol control; AID 492999; 1,700 tested, 65% active;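 active = duplicate-averaged calcium response above the buffer-only control mean plus 5 SD of those controls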;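 note: integrated fluorescence ratio F max minus min over baseline F0; higher response in RGS4-induced cells means RGS4 inhibition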
M3R Ca ctr: checks RGS4 inhibitor effects in non-induced HEK293 M3R cells; shares compounds with RGS4 block; carbachol calcium Fluo-4; submaximal (EC20) carbachol stimulus; buffer wells 0%, carbachol control wells 100%; activity (percent), % at 10 µM; 1,900 tested, 20% active; call rule not given here;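 note: RGS4 induction absent so cells express M3R without RGS4; higher means more calcium signal and flags a non-specific hit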
RGS4 inh ctr2: signal in non-induced cells without carbachol, RGS4 inhibitor counter-screen | shares compounds with RGS4 block | HEK293 M3R/RGS4 non-induced, Fluo-4 calcium, no carbachol; normalised: buffer wells 0%, carbachol wells 100% | calcium response (agonist-mode artifact), % at 10 µM | 1,900 tested, 22% active;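 active = duplicate-averaged calcium rise in uninduced cells above buffer wells' mean plus 5 SD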
* = called active by the depositor; i = inactive; ? = inconclusive; . = no result given.

SMILES | MrgX1 ag | RGS4 block | Hep lipid drop | MrgX1 antag | MrgX1 PAM | RGS4 act | RGS4 inh valid | M3R Ca ctr | RGS4 inh ctr2
Cc1nc2ccccc2c(=O)n1-c1cc(F)ccc1F | i | i | 9 | i | i | i | . | . | .
C=C[C@@]12CN(C)[C@H]3[C@H]1[C@@]1(C(=O)Nc4ccccc41)C1CC2[C@@H]3CO1 | i | . | . | i | i | . | . | . | .
CC(C)c1ccccc1OCC(=O)N1CCCN(C)CC1 | i | i | 17 | i | i | i | . | . | .
COc1ccc(C(O)P(=O)(OC(C)C)OC(C)C)cc1 (centres undefined) | i | i | -22 | i | i | i | . | . | .
CCc1ccc(C2=NN(CCC(=O)N3CCC4(CC3)OCCO4)C(=O)CC2)cc1 | i | i | 0 | i | i | i | . | . | .
C[C@H]1CCC/C=C/C2C[C@H](O)CC2[C@H](O)/C=C/C(=O)O1 (some centres undefined) | i | i | ? | i | i | i | . | . | .
CN1C(=O)C(=Cc2ccc(Sc3ccccc3)o2)C(=O)N(C)C1=S | i | i | . | i | i | i | i | i | 8.5%*
COc1ccc(C2(c3cccc(O)c3OC)CCN(C(C)=O)CC2)cc1O | i | i | . | i | i | i | . | . | .
O=c1oc2ccccc2c(O)c1C(c1ccc([N+](=O)[O-])cc1)c1c(O)c2ccccc2oc1=O | . | 4.9* | 7 | . | . | i | 30%* | i | i
O=C1NC(=O)C(=Cc2ccc(-c3ccc(F)cc3O)o2)C(=O)N1 | i | 40* | -2 | i | i | i | 74%* | 32%* | 10%*
Cc1ccc(N2C(=O)NC(=O)/C(=C\C=C\c3ccco3)C2=O)cc1 | i | i | -5 | i | i | i | . | i | 12%*
C=C(CC1CC(O)[C@]2(C)OC3CC4OC5C[C@]6(C)O[C@]7(C)CCC8OC9C[C@]%10(C)OC%11C(C)=CC(=O)OC%11CC%10OC9C[C@@H](C)C8OC7CC6O[C@]5(C)C/C=C\C4OC3CC2O1)C(=O)O (some centres undefined) | i | i | 8 | i | i | i | i | i | i
C=CC[N+]1(C)C2CCC1CC(O)C2 (centres undefined) | i | i | 10 | i | i | i | . | . | .
O=[N+]([O-])c1ccc(N2CCCC2)c2ncccc12 | i | i | 7 | i | i | i | . | . | .
Cc1cccc(N2C(=O)NC(=O)/C(=C\C=C\c3ccco3)C2=O)c1 | 57* | 17* | -5 | i | i | i | 49%* | 64%* | 88%*
C[C@H](NC(=O)N1C[C@H]2C[C@@H](C1)c1cccc(=O)n1C2)C(=O)Nc1ccccc1F | i | i | 6 | i | i | i | . | . | .
O=c1c2ccccc2nc(-c2ccccc2)n1-c1cccc(O)c1 | i | i | -39 | i | i | i | . | . | .
COc1ccc(C2CC(c3c(O)n(CCc4ccccc4)c(=O)[nH]c3=O)=NN2)cc1OC (centres undefined) | i | 8.1* | 4 | i | i | i | i | i | i
O=C1NC(=O)N(Cc2ccco2)C(=O)/C1=C/C=C/c1ccco1 | 36* | 5.4* | 9 | i | i | i | i | i | i
C=C1C2C[C@@]3([C@@H]1O)[C@@H](C[C@@H]2O)[C@@]12C4[C@@H]3C[C@@H]1[C@@](C)(CC[C@@H]2O)CN4CC | i | . | . | i | i | . | . | . | .
CCCCn1c(=O)c(C(=O)NCc2ccccc2)c(O)c2ccccc21 | i | i | 4 | i | i | i | . | . | .
Cn1cccc1/C=C1\C(=O)NC(=O)N(Cc2ccco2)C1=O | . | i | 2 | . | . | i | . | . | .
C1CC2NCCC3NCCC(N1)N32 (centres undefined) | i | i | 10 | i | i | i | . | . | .
N[C@@H](Cc1cc(Br)c(O)c(Br)c1)C(=O)O | i | 6.7* | -5 | i | i | i | 12%* | i | i
O=C1NC(=O)N(Cc2ccccc2)C(=O)/C1=C\C=C\c1ccco1 | 28* | 5.5* | -1 | i | i | i | 19%* | i | 15%*
SMILES | MrgX1 ag | RGS4 block | Hep lipid drop | MrgX1 antag | MrgX1 PAM | RGS4 act | RGS4 inh valid | M3R Ca ctr | RGS4 inh ctr2
COc1ccc(C(=O)C2CCCN(CCO)C2)c(C)c1 (centres undefined) | i | i | 4 | i | i | i | . | . | .
CCCc1[nH]nc2c1C1(C(=O)N(Cc3ccccc3)c3ccccc31)C(C(=O)OC)=C(N)O2 (centres undefined) | i | 5.9* | 0 | i | i | i | 19%* | 30%* | i
CCCc1[nH]nc2c1C1(C(=O)N(CC(N)=O)c3ccccc31)C(C(=O)OC)=C(N)O2 (centres undefined) | i | i | . | i | i | i | i | i | i
C=CCN1C(=O)/C(=C/c2ccc(Br)s2)C(=O)NC1=S | i | 11* | 1 | -5.6* | i | i | 5.0%* | i | i
CC/C(=N\N1CCCCC1)c1c(O)[nH]c(=O)[nH]c1=O | i | 4.7* | -7 | i | i | i | 8.5%* | i | i
CN1C(=O)C(=Cc2coc3ccccc3c2=O)C(=O)N(C)C1=O | i | i | 8 | i | i | i | . | . | .
COP(=O)(OC)C(NC(C)=O)C(Cl)(Cl)Cl (centres undefined) | i | i | 7 | i | i | i | . | . | .
CC1CN(c2ccc([N+](=O)[O-])c3cccnc23)CC(C)N1 (centres undefined) | i | 5.8* | . | i | i | i | i | i | i
CCOC(=O)C1(CCc2ccccc2)CCN(C(C)CSC)CC1 (centres undefined) | i | i | . | i | i | i | . | . | .
COc1cc2c(cc1/C=C/[N+](=O)[O-])OCO2 | . | 12* | 5 | . | . | i | 36%* | 43%* | 74%*
CN1C(=O)C(=Cc2ccc(Sc3ccccc3)o2)C(=O)N(C)C1=O | i | 27* | 3 | i | i | i | 23%* | i | 210%*
CC1=Nc2ccccc2/C1=C/c1c(O)[nH]c(=O)[nH]c1=O | i | i | 0 | i | i | i | . | . | .
Cc1ccc(N2C(=O)NC(=O)/C(=C\C=C\c3ccco3)C2=O)cc1C | i | 22* | -4 | i | i | i | 28%* | 32%* | 40%*
